# Published values gathered from unrelated publications.
# Protocols differ between the studies behind these lines.
Structure (SMILES),test system,setting,clearance
O=C1C2N=CN3C(NCc4c(F)ccc5c4CCO5)=NC=C(c4cnc(C(F)(F)F)cc4CN1CC(F)F)C23 (stereo not shown),"male CD-1 mouse, plasma","intravenous, 2 mg/kg",0.0354 L/h/kg
Nc1ncc(-c2ccncc2)nc1Nc1ccc2[nH]ccc2c1,"male C57BL/6 mouse, plasma","intravenous, 5 mg/kg",6.7 L/h/kg
NC(=S)NN=Cc1ncccc1N,"female C57BL/6 mouse, plasma","intravenous, 20 mg/kg",0.828 L/h/kg
CC[C@H](C)[C@@H]1NC(=O)[C@@](C)(NC(=O)[C@H](CCCNC(=N)N)NC(=O)[C@H](CC(C)C)NC(=O)[C@@H](NC(=O)[C@H](CCC(N)=O)NC(=O)[C@H](CC(C)C)NC(C)=O)[C@@H](C)O)CCCC=CCCC[C@@](C)(C(=O)N[C@@H](CC(C)C)C(=O)N[C@@H](Cc2ccc3ccccc3c2)C(N)=O)NC(=O)[C@H](CCCNC(=N)N)NC(=O)[C@H](CCC(N)=O)NC1=O,"male BALB/c mouse, plasma","intravenous, 15 mg/kg",0.0576 L/h/kg
CN(C)C/C=C/C(=O)Nc1ccc(O[C@@H]2CCC[C@@H](Nc3ncc(Cl)c(-c4c[nH]c5ccccc45)n3)C2)cc1,"male Swiss mouse, plasma","intravenous, 3 mg/kg",1.49 L/h/kg
C=C(C[C@H](N)C(=O)O)C(=O)NCc1ccc(F)cc1,"male CD-1 mouse, plasma","intravenous, 2.5 mg/kg",1.76 L/h/kg
CNC(=O)c1cc(OC)cc2c(N3CCc4c(cc(Cn5ccnc5)cc4-c4cn(C)nc4C(F)(F)F)C3=O)ccnc12,"male CD-1 mouse, plasma","intravenous, 3 mg/kg",0.9 L/h/kg
O=C(Nc1ccc(Cl)c(Cl)c1)c1ccc(N2CCNCC2)c([N+](=O)[O-])c1,"male mouse, plasma","oral, 10 mg/kg",3.21 L/h/kg
Cc1noc(C)c1-c1ccc2nc(N3CCN(CCN(C)C)CC3)nc(N3CCOC[C@@H]3c3ccccc3)c2c1,"CD-1 mouse, plasma","intravenous, 2 mg/kg",3.74 L/h/kg
CC(C)c1cnn2c(NCc3ccccc3)cc(NC[C@H]3CCNC[C@@H]3O)nc12,"male CD-1 mouse, plasma","intravenous, 10 mg/kg",4.68 L/h/kg
COc1nc(-c2cc(C)c(N[C@@H](C)c3ccc(F)cc3)nn2)ccc1-n1cnc(C)c1,"male CD-1 mouse, plasma","intravenous, 1 mg/kg, single dose",0.234 L/h/kg
Cc1c(Br)cc(NC(=O)NS(=O)(=O)O)cc1Br,"CD-1 mouse, blood","intravenous, 2 mg/kg",0.339 L/h/kg
COc1cc(OC)c2nccc(N3CCc4c(cc(Cn5ccnc5)cc4-c4cn(C)nc4C(F)(F)F)C3=O)c2c1,"male CD-1 mouse, plasma","intravenous, 3 mg/kg",3.78 L/h/kg
CNCCN(C)c1cc(C#N)cc(CCc2cc(C)cc(N)n2)c1,"male BALB/c mouse, brain","intravenous, 2 mg/kg",1.26 L/h/kg
CCO[C@H]1CCN(Cc2c(OC)cc(C)c3[nH]ccc23)[C@H](c2ccc(C(=O)O)cc2)C1,"C57BL/6 mouse, plasma","intravenous, 1 mg/kg",0.96 L/h/kg
CC(C)(C)c1ccc(O)c(CN(Cc2cc(C(C)(C)C)ccc2O)C2CCC(NC(N)=O)CC2)c1 (stereo not shown),"male C57BL/6 mouse, plasma","oral, 10 mg/kg, single dose",1.94 L/h/kg
Cc1c(Br)cc(NC(=O)CS(=O)(=O)O)cc1Br,"CD-1 mouse, blood","intravenous, 2 mg/kg",1.31 L/h/kg
CCc1cc(OC)c2nccc(N3CCc4c(cc(Cn5ccnc5)cc4-c4cn(C)nc4C(F)(F)F)C3=O)c2c1,"male CD-1 mouse, plasma","intravenous, 3 mg/kg",0.96 L/h/kg
COc1cc(C(=O)N2CCC(N3CCN(C)CC3)CC2)ccc1Nc1ncc2c(n1)N(C)c1ccccc1C(=O)N2C,"mouse, plasma","intravenous, 1 mg/kg",0.336 L/h/kg
